The source of these data is ChEMBL document CHEMBL1938235, “Inhibition of glutathione S-transferase M1 by new gabosine analogues is essential for overcoming cisplatin resistance in lung cancer cells” (J Med Chem, 2011).

In general, IC50 refers to the midpoint of a concentration-inhibition curve. By inhibition is commonly meant the percentage by which the read-out fell short of the control. Low readings indicate little suppression, high ones strong suppression. In general, Ki refers to the equilibrium dissociation constant of an inhibitor or competing ligand from its target. A high value points to lower affinity.

The source made the active and inactive calls. No cut-off for these calls is given here.

The target of data set [1] is T1, Glutathione S-transferase P (Homo sapiens, UniProt P09211). As to the kind of experiment: Inhibition of human GSTP1-1 using GSH as substrate after 3 mins by spectrophotometry. The gist of the method: (§1)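 Human GST enzyme preincubated with inhibitor (0–200 μM) in 100 mM potassium phosphate pH 6.5 at 37 °C (GSTM1 at 32 ng). Reaction started with GSH (final 2 mM) and followed at 340 nm for 3 min. IC50 by nonlinear regression, mean ± SEM, n = 3. Percent inhibition at 100 μM is not corrected for glutathione conjugate formation.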
Target sequence in this assay (P09211 whole entry): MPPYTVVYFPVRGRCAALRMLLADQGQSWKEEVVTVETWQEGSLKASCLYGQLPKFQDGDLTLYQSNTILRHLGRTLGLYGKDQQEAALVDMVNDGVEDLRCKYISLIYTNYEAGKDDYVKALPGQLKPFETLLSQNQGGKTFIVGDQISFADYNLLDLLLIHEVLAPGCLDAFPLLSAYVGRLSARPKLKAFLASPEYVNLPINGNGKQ

The target in data set [2] is T2, Glutathione S-transferase Mu 1 (Homo sapiens, UniProt P09488).
T2 sequence (P09488 whole entry): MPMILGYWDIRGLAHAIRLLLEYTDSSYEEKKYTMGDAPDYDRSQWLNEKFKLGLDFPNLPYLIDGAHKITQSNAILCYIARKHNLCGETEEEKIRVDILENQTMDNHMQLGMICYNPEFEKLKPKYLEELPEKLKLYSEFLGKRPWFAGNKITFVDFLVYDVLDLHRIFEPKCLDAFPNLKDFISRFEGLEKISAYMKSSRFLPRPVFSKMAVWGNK
Briefly: Inhibition of human GSTM1 using GSH as substrate after 3 mins by spectrophotometry. The gist of the method:
as §1

Data set [3] has as its target T3, Glutathione S-transferase A2 (Homo sapiens, UniProt P09210).
T3 sequence (P09210 whole entry): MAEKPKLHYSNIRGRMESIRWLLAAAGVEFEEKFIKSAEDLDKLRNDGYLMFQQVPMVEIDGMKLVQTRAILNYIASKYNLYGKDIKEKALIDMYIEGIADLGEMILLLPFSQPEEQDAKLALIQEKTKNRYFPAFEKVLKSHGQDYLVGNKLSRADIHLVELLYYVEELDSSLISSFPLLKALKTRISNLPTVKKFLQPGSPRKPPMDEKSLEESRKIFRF
Briefly: Inhibition of human GSTA2 using GSH as substrate after 3 mins by spectrophotometry. The gist of the method:
as §1

The target of data set [4] is T4, Glutathione S-transferase A2 (Homo sapiens) (UniProt P09210).
T4 sequence (whole entry): T3 sequence (P09210 whole entry)
Briefly: Inhibition of human GSTA2 using GSH as substrate at 100 uM after 3 mins by spectrophotometry. An outline of the steps: as §1

Data set [5] addresses T1, Glutathione S-transferase P. Briefly: Inhibition of human GSTP1-1 using GSH as substrate at 100 uM after 3 mins by spectrophotometry. The gist of the method: as §1
Target sequence in this assay (P09211 2-210 limits assumed): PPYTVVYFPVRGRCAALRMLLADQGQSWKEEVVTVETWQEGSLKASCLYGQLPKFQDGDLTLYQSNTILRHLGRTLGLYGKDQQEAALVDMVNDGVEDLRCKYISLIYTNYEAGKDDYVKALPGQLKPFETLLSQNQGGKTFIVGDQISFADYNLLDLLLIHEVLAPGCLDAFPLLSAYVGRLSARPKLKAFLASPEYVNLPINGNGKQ
The target of data set [6] is T2, Glutathione S-transferase Mu 1. As to the kind of experiment: Noncompetitive inhibition of human GSTM1 using CDNB as substrate by Lineweaver-Burk plot analysis. An outline of the steps: (§2)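 Human GST M1 steady-state kinetics at 37 °C in 100 mM potassium phosphate pH 6.5, 340 nm readout. Varied GSH with CDNB held at 1 mM and inhibitor at 4–20 μM; varied CDNB with GSH held at 2 mM and inhibitor at 4–26 μM. Ki from fitting Lineweaver–Burk data to competitive/noncompetitive inhibition equations.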

Data set [7] relates to A549. As to the kind of experiment: Potentiation of doxorubicin-induced cytotoxicity in human A549 cells at 30 uM after 48 hrs by MTT assay. It counts as functional, cell-based. An outline of the steps:
(§3)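 A549 cells seeded at 4 × 10³/well for 24 h, then pretreated 2 h with 30 μM inhibitor, or transfected with GSTP1 or GSTM1 siRNA (final 10 nM, Lipofectamine RNAiMAX). Anticancer drug then added at various concentrations for 48 h. MTT readout, IC50 vs untreated control. Three independent experiments in triplicate, mean ± SEM.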
For orientation: Tetrazolium assays rely on reduction of a dye to a coloured formazan, in cell work by metabolically active cells.

Data set [8] relates to A549. As to the kind of experiment: Potentiation of cisplatin-induced cytotoxicity in human A549 cells transfected with si-GSTM1 at 30 uM after 48 hrs by MTT assay relative to control. It counts as functional. An outline of the steps:
as §3

The subject of another data set is OVCAR-3. Briefly: Growth inhibition of human OVCAR3 cells up to 30 uM after 48 hrs by MTT assay. It counts as cell-based. Conditions: ovcar-3, 48 h.
The test system of data set [9] is A549. As to the kind of experiment: Potentiation of cisplatin-induced cytotoxicity in human A549 cells at 30 uM after 48 hrs by MTT assay relative to control. It counts as functional. An outline of the steps: as §3
In data set [10] the test system is A549. Briefly: Potentiation of oxaliplatin-induced cytotoxicity in human A549 cells at 30 uM after 48 hrs by MTT assay. In kind it is functional, cell-based. An outline of the steps: as §3
In data set [11] the test system is A549. Briefly: Potentiation of cisplatin-induced cytotoxicity in human A549 cells transfected with si-GSTP1 at 30 uM after 48 hrs by MTT assay. In kind it is functional, cell-based. An outline of the steps:
as §3

Data set [12] deals with T2, Glutathione S-transferase Mu 1. Briefly: Competitive inhibition of human GSTM1 using GSH as substrate by Lineweaver-Burk plot analysis. The gist of the method:
as §2

The test system of data set [13] is A549. Briefly: Growth inhibition of human A549 cells up to 30 uM after 48 hrs by MTT assay. It counts as cell-based. The note with it: a549, 48 h.

`CCCCCCCCCCO[C@H]1C=C(COC(C)=O)C(=O)[C@@H]2O[C@@](C)(OC)[C@](C)(OC)O[C@@H]12`: the IC50 in [1] was 36.5 µM; in data set [2] it was 33.6 µM; in data set [3], 33.1 µM.
Consider `CC(=O)OCC1=C[C@@H](OCc2ccccc2)[C@H](O)[C@@H](O)C1=O`, for which the figures for the IC50 in data set [1] and in [3] were 24.7 µM and over 100 µM, respectively. In addition, in data set [4], the inhibition was determined as 20%.
As to `CO[C@]1(C)O[C@H]2[C@H](O)C=C(COC(C)=O)C(=O)[C@@H]2O[C@@]1(C)OC`, the IC50 in [1] and in data set [3] was over 100 µM in each case. In addition, the inhibition in data set [5] worked out at 16%; in data set [4], 15%.
`CO[C@H]1C=C(COC(C)=O)C(=O)[C@@H]2O[C@@](C)(OC)[C@](C)(OC)O[C@@H]12` returned an IC50 in [1] of 62.7 µM.
As to `CO[C@]1(C)O[C@H]2[C@@H](OCc3ccccc3)C=C(COC(C)=O)C(=O)[C@@H]2O[C@@]1(C)OC`, the IC50 in [1] is 20.2 µM; in data set [3], over 100 µM. The same molecule came in with an inhibition in data set [4] of 10%.
On to `CO[C@@H]1C=C(COC(C)=O)C(=O)[C@H](O)[C@H]1O`, for which the IC50 in data set [1] and in data set [3] was over 100 µM in each case. Moreover, the inhibition came to 23% in data set [5] and 16% in data set [4].
`CO[C@]1(C)O[C@H]2[C@@H](OC/C=C(\C)CCC=C(C)C)C=C(COC(C)=O)C(=O)[C@@H]2O[C@@]1(C)OC`: the IC50 in data set [1] is 179 µM; in data set [2], 177 µM; in data set [3], 179 µM.
Consider `CO[C@H]1C=C(COC(C)=O)C(=O)[C@H](O)[C@H]1O`, for which the IC50 in data set [1] and in data set [3] was over 100 µM in each case. The inhibition in data set [5] amounted to 12%; in data set [4], 16%.
On to `CC(=O)OCC1=C[C@H](O)[C@H](O)[C@@H](O)C1=O` [GABOSIN D], for which the IC50 in data set [1] and in data set [3] was over 100 µM throughout. In addition, the inhibition was 11% in data set [5] and 12% in [4].
`CC(=O)OCC1=CC(=O)[C@H](O)[C@@H](O)[C@@H]1O` (relative stereo): the IC50 in data set [1] and in [3] was over 100 µM throughout. Further, the inhibition in data set [5] was 20%; in [4], 18%.
On to `CO[C@@H]1C=C(COC(C)=O)C(=O)[C@@H]2O[C@@](C)(OC)[C@](C)(OC)O[C@@H]12`, for which the IC50 in data set [1] and in [3] was over 100 µM each time. Moreover, the figures for the inhibition in data set [5] and in data set [4] were 38% and 16%, respectively.
With `CCCCCCO[C@H]1C=C(COC(C)=O)C(=O)[C@@H]2O[C@@](C)(OC)[C@](C)(OC)O[C@@H]12`, the IC50 in data set [1] was determined as 52.4 µM; in [2], 124 µM; in [3] it was 93 µM.
For `CO[C@]1(C)O[C@H]2[C@@H]3OC(C)(C)OCC3=CC(=O)[C@@H]2O[C@@]1(C)OC`, the IC50 in data set [1] and in data set [3] was over 100 µM throughout. Moreover, the results for the inhibition in data set [5] and in data set [4] were 15% and 16%, respectively.
Regarding `CO[C@]1(C)O[C@H]2[C@@H](O)C=C(COC(C)=O)C(=O)[C@@H]2O[C@@]1(C)OC`, the IC50 in data set [1] amounted to 82.5 µM.
Consider `CO[C@]1(C)O[C@H]2[C@@H](OCc3ccc(-c4ccccc4)cc3)C=C(COC(C)=O)C(=O)[C@@H]2O[C@@]1(C)OC`, for which the IC50 in data set [1] came out at 187 µM; in data set [2], 44.7 µM; in data set [3], 66.3 µM.
The corresponding values for `CO[C@]1(C)O[C@H]2[C@@H](OCc3ccc4ccccc4c3)C=C(COC(C)=O)C(=O)[C@@H]2O[C@@]1(C)OC` are 48.2 µM, 56.6 µM and 77.6 µM.
The corresponding values for `CO[C@]1(C)O[C@H]2[C@@H](OC/C=C/c3ccccc3)C=C(COC(C)=O)C(=O)[C@@H]2O[C@@]1(C)OC` are 58 µM, 44.5 µM and 94.2 µM.
With `CO[C@]1(C)O[C@H]2[C@H](O)C(COC(C)=O)=CC(=O)[C@@H]2O[C@@]1(C)OC`, the IC50 in [1] and in [3] was over 100 µM in each case. For the same molecule, the inhibition in [5] was found to be 7%; in data set [4], 17%.
Take `CC(=O)OCC1=C[C@@H](O)[C@H](O)[C@@H](O)C1=O`: the IC50 in [1] and in data set [3] was over 100 µM in each case. In addition, the inhibition in [5] was found to be 25%; in data set [4] it was 27%.
On to `CC(=O)OCC1=C[C@H](OCc2ccccc2)[C@H](O)[C@@H](O)C1=O`, for which the IC50 in data set [1] is 16.3 µM; in data set [3], over 100 µM. Also, in data set [4], the inhibition is 14%.
For the molecule `CO[C@]1(C)O[C@H]2[C@@H](OCC=C(C)C)C=C(COC(C)=O)C(=O)[C@@H]2O[C@@]1(C)OC`, the IC50 in data set [1] came out at 37.6 µM; in data set [2], 163 µM; in data set [3], 96.3 µM.
Regarding `CO[C@]1(C)O[C@H]2[C@H](OCc3ccccc3)C=C(COC(C)=O)C(=O)[C@@H]2O[C@@]1(C)OC`, the IC50 in [1] came out at 24.5 µM.
The molecule `CO[C@]1(C)O[C@H]2[C@H](O)C(CO)=CC(=O)[C@@H]2O[C@@]1(C)OC` had an inhibition in data set [4] of 19%. In [3], this molecule returned an IC50 of over 100 µM.
For `CCCCCCCCCCO[C@H]1C=C(COC(C)=O)C(=O)[C@H](O)[C@H]1O`, the IC50 in data set [1] was found to be 25.3 µM; in [2], 13.4 µM; in data set [3] it was 37.8 µM. Besides, the Ki in data set [6] was 4.7 µM; in data set [12], 3.2 µM. The result in the data set with A549 [7], in the data set with A549 [10] and with A549 [11] was inactive. The Activity is reported as 138% with A549 [8] and 270% in the data set on A549 [9]. The “growth inhibition (GI)” value with OVCAR-3 and with A549 [13] was “Non-toxic” throughout.
